Source: ChEMBL document CHEMBL1121898, “Potential antiestrogens. Synthesis and evaluation of mammary tumor inhibiting activity of 1,2-dialkyl-1,2-bis(3'-hydroxyphenyl)ethanes” (1981)
Where “and” joins values, the source holds several entries; their conditions need not be identical. Equal values may be shown once. Calls of active or inactive are those of the source.

Assays:
MCF7 [1] = assay: Inhibition of estrogen receptor positive MCF-7 cell proliferation as percent treated/control cell number after 10 days at 10e-6 M; assay type: functional, Homo sapiens
Summary of the method: (§1)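 MCF-7 cells were grown in McCoy's 5a medium with fetal bovine serum stripped by DCC (0.5 h, 45 °C). Compounds were dissolved in ethanol (final ≤0.5%) and diluted in complete medium. Cells were seeded at 5×10^4 cells/plate. On day 10, three replicate plates per group were counted by Coulter counter, three counts per plate. Percent T/C = test/control. In a retest, compounds were given at 10^-7 M with 17β-estradiol at 10^-7 or 10^-8 M.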

Rattus norvegicus [2] = organism: Rattus norvegicus; assay: Partial remission of DMBA-induced hormone-dependent mammary carcinoma tumors in rats at 72 mg; assay type: functional
Summary of the method: (§2)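 DMBA-induced, hormone-dependent mammary adenocarcinoma in SD rats. Rats bearing at least one tumor >140 mm² were placed in groups of ten. Compound was given sc as a single dose (mg/kg) daily Monday–Thursday and a double dose on Friday. Tumors were counted at the start and as new tumors; responses were scored as complete remission (not palpable), partial remission (≥50% reduction), no change or progression. Tumor area and body weight were recorded as % change.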

MCF7 [3] = assay: (§3) Inhibition of estrogen receptor positive MCF-7 cell proliferation as cell number after 10 days at 10e-7 M; assay type: functional, Homo sapiens; summary of the method: as §1
Rattus norvegicus [4] = organism: Rattus norvegicus; assay: Percent change in DMBA-induced hormone-dependent mammary carcinoma tumor area at 36 mg after 28 days; assay type: functional; summary of the method: as §2
[5] = target: T1, Estrogen receptor (Mus musculus) (UniProt O08537+P19785); assay: Antiestrogenic activity in uterotrophic test in mice at 0.1 ug (experiment 1); assay type: functional
T1 sequence (O08537 whole entry, looked up): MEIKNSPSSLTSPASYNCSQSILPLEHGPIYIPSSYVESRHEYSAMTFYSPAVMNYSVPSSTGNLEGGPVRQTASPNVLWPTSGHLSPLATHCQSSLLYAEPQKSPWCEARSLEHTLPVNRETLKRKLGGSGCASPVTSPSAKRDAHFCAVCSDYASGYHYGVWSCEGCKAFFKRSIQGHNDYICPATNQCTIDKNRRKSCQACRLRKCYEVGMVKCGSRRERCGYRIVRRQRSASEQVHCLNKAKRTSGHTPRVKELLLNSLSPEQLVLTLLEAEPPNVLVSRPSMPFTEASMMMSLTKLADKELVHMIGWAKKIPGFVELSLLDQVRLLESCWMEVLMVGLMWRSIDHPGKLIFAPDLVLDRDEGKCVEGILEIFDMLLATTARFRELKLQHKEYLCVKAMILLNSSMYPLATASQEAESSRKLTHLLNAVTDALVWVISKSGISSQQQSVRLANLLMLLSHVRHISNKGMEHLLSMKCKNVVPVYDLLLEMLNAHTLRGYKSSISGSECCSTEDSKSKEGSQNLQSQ
T1 sequence (P19785 whole entry, looked up): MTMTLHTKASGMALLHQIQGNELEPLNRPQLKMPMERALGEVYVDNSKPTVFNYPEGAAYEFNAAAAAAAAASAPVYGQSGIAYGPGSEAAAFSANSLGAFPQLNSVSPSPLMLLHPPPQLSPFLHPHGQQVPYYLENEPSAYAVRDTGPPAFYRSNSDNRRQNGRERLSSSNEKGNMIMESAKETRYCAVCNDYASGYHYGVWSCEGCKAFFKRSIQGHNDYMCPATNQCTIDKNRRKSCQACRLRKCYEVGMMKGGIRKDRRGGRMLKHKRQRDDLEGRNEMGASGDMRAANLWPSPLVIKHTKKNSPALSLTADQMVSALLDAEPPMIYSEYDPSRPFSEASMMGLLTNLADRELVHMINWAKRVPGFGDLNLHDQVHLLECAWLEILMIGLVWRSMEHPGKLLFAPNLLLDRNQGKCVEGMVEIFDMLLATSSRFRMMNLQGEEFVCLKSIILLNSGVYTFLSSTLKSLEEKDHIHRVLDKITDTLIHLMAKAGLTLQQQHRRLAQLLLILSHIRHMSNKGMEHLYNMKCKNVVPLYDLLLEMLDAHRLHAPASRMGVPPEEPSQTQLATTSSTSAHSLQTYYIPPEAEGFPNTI
Summary of the method: (§4)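 Immature female NMRI mice, 20 days old (14.5 ± 1.2 g), randomly grouped 10 per group. Each received a daily sc injection for 3 days of 0.1 mL olive oil solution containing test compound, together with estrone to stimulate uterine growth. Uteri were removed 24 h after the last injection and weighed. Results are reported as % inhibition of the estrone-stimulated uterine weight gain, mean ± SD.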

Rattus norvegicus [6] = organism: Rattus norvegicus; assay: Percent change in body weight DMBA-induced hormone-dependent mammary carcinoma tumors in rats at 36 mg for 7 days; assay type: functional
[7] = target: T1, Estrogen receptor (Mus musculus); assay: Antiestrogenic activity in uterotrophic test in mice at 0 ug (experiment 3); assay type: functional; summary of the method: as §4
MCF7 [8] = assay: as §3; assay type: functional, Homo sapiens; summary of the method: as §1; remark: listed apart in the source
MCF7 [9] = assay: Inhibition of estrogen receptor positive MCF-7 cell proliferation as cell number after 10 days at 10e-8 M; assay type: functional, Homo sapiens; summary of the method: as §1
Rattus norvegicus [10] = organism: Rattus norvegicus; assay: Percent change in body weight DMBA-induced hormone-dependent mammary carcinoma tumors in rats at 72 mg for 7 days; assay type: functional
Rattus norvegicus [11] = organism: Rattus norvegicus; assay: Percent change in DMBA-induced hormone-dependent mammary carcinoma tumor area at 72 mg after 28 days; assay type: functional; summary of the method: as §2
MCF7 [12] = assay: Inhibition of estrogen receptor positive MCF-7 cell proliferation as percent treated/control cell number after 10 days at 10e-7 M with 10e-7 M 17-beta-estradiol; assay type: functional, Homo sapiens; summary of the method: as §1
Rattus norvegicus [13] = organism: Rattus norvegicus; assay: Percent unchanged tumor size of DMBA-induced hormone-dependent mammary carcinoma tumors in rats at 72 mg; assay type: functional
Rattus norvegicus [14] = organism: Rattus norvegicus; assay: Percent change in DMBA-induced hormone-dependent mammary carcinoma tumor area at 18 mg after 28 days; assay type: functional; summary of the method: as §2
MCF7 [15] = assay: Inhibition of estrogen receptor positive MCF-7 cell proliferation as cell number after 10 days at 10e-6 M; assay type: functional, Homo sapiens; summary of the method: as §1
Rattus norvegicus [16] = organism: Rattus norvegicus; assay: Percent unchanged tumor size of DMBA-induced hormone-dependent mammary carcinoma tumors in rats at 36 mg; assay type: functional
Rattus norvegicus [17] = organism: Rattus norvegicus; assay: Initial tumor number of DMBA-induced hormone-dependent mammary carcinoma in rats at 18 mg; assay type: functional; summary of the method: as §2
Rattus norvegicus [18] = organism: Rattus norvegicus; assay: Final number of DMBA-induced hormone-dependent mammary carcinoma tumors in rats at 18 mg; assay type: functional
Summary of the method: (§5)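 Sprague-Dawley rats carrying DMBA-induced, hormone-dependent mammary adenocarcinoma, at least one tumor >140 mm², were placed in groups of ten. Compounds were given sc, with doses in mg/kg: a single daily dose Monday to Thursday and a double dose on Friday. Ovariectomy served as a comparator group. New tumors arising during the test were counted.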

[19] = target: T1, Estrogen receptor (Mus musculus); assay: Antiestrogenic activity in uterotrophic test in mice at 500 ug (experiment 3); assay type: functional; summary of the method: as §4
Rattus norvegicus [20] = organism: Rattus norvegicus; assay: Final number of DMBA-induced hormone-dependent mammary carcinoma tumors in rats at 36 mg; assay type: functional; summary of the method: as §5
[21] = target: T1, Estrogen receptor (Mus musculus); assay: Estrogenic activity in uterotrophic test in mice; No effect; assay type: functional
Summary of the method: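 Immature (20-day-old) female NMRI mice, 14.5 ± 1.2 g, randomized into groups of 10. Given the test compound sc daily for 3 days in 0.1 mL olive oil. Uteri removed 24 h after the last injection; uterine weight taken as the read-out, means ± SD. Dose in μg.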

Rattus norvegicus [22] = organism: Rattus norvegicus; assay: Percent unchanged tumor size of DMBA-induced hormone-dependent mammary carcinoma tumors in rats at 18 mg; assay type: functional
Rattus norvegicus [23] = organism: Rattus norvegicus; assay: Progression of DMBA-induced hormone-dependent mammary carcinoma tumors in rats at 72 mg; assay type: functional; summary of the method: as §2
[24] = target: T1, Estrogen receptor (Mus musculus); assay: Inhibitory activity in mouse uterine weight test at 500 ug (experiment 3); assay type: functional
Summary of the method: (§6)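 Immature female NMRI mice, 20 days old (14.5 ± 1.2 g), in random groups of 10. They received sc injections daily for 3 days of 0.1 mL olive oil containing test compound, with estrone 0.1 μg given to stimulate uterine growth. Uteri were removed 24 h after the last injection and weighed (mean ± SD). Result is percent inhibition of the estrone-stimulated uterine weight gain.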

Rattus norvegicus [25] = organism: Rattus norvegicus; assay: Initial tumor number of DMBA-induced hormone-dependent mammary carcinoma in rats at 72 mg; assay type: functional; summary of the method: as §2
Rattus norvegicus [26] = organism: Rattus norvegicus; assay: Complete remission of DMBA-induced hormone-dependent mammary carcinoma tumors in rats at 36 mg; assay type: functional
Summary of the method: (§7)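 Female SD rats bearing DMBA-induced, hormone-dependent mammary adenocarcinoma, with at least one tumor >140 mm², were grouped in tens. Dosing was sc per kg body weight: a single dose daily Monday–Thursday and a double dose Friday. Ovariectomy served as the comparison arm. Complete remission was defined as a tumor no longer palpable. Body weight and tumor area changes were also recorded.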

MCF7 [27] = assay: Inhibition of estrogen receptor positive MCF-7 cell proliferation as percent treated/control cell number after 10 days at 10e-7 M with 10e-8 M 17-beta-estradiol; assay type: functional, Homo sapiens; summary of the method: as §1
Rattus norvegicus [28] = organism: Rattus norvegicus; assay: Initial tumor number of DMBA-induced hormone-dependent mammary carcinoma in rats at 36 mg; assay type: functional; summary of the method: as §2
[29] = target: T1, Estrogen receptor (Mus musculus); assay: Antiestrogenic activity in uterotrophic test in mice at 0 ug (experiment 2); assay type: functional; summary of the method: as §4
MCF7 [30] = assay: Inhibition of estrogen receptor positive MCF-7 cell proliferation as cell number after 10 days at 10e-9 M; assay type: functional, Homo sapiens; summary of the method: as §1
[31] = system: Estrogen receptor (Bos taurus); assay: Displacement of [3H]estradiol from calf estrogen receptor
[32] = target: T1, Estrogen receptor (Mus musculus); assay: Antiestrogenic activity in uterotrophic test in mice at 5 ug (experiment 2); assay type: functional; summary of the method: as §4
MCF7 [33] = assay: Inhibition of estrogen receptor positive MCF-7 cell proliferation as cell number after 10 days at 10e-7 M and 10e-7 M 17-beta-estradiol; assay type: functional, Homo sapiens; summary of the method: as §1
MCF7 [34] = assay: Inhibition of estrogen receptor positive MCF-7 cell proliferation as cell number after 10 days at 10e-7 M and 10e-8 M 17-beta-estradiol; assay type: functional, Homo sapiens; summary of the method: as §1
Rattus norvegicus [35] = organism: Rattus norvegicus; assay: Percent change in body weight DMBA-induced hormone-dependent mammary carcinoma tumors in rats at 18 mg for 7 days; assay type: functional; summary of the method: as §2
MCF7 [36] = assay: Inhibition of estrogen receptor positive MCF-7 cell proliferation as percent treated/control cell number after 10 days at 10e-8 M; assay type: functional, Homo sapiens; summary of the method: as §1
[37] = target: T1, Estrogen receptor (Mus musculus); assay: Inhibitory activity in mouse uterine weight test at 50 ug (experiment 3); assay type: functional; summary of the method: as §6
MCF7 [38] = assay: Inhibition of estrogen receptor positive MCF-7 cell proliferation as percent treated/control cell number after 10 days at 10e-7 M; assay type: functional, Homo sapiens; summary of the method: as §1
[39] = target: T1, Estrogen receptor (Mus musculus); assay: Inhibitory activity in mouse uterine weight test at 5 ug (experiment 2); assay type: functional
Summary of the method: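 Antiuterotrophic (Dorfman) assay in immature 20-day-old female NMRI mice, groups of 10. Uterine growth was stimulated with estrone (0.1 μg) and the test compound was given alongside it, sc daily for 3 days in 0.1 mL olive oil. Uteri were taken 24 h after the last dose. Uterine weight is reported as means ± SD and inhibition as % of the estrone-stimulated response.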

Rattus norvegicus [40] = organism: Rattus norvegicus; assay: Final number of DMBA-induced hormone-dependent mammary carcinoma tumors in rats at 72 mg; assay type: functional; summary of the method: as §5
MCF7 [41] = assay: Inhibition of estrogen receptor positive MCF-7 cell proliferation as percent treated/control cell number after 10 days at 10e-9 M; assay type: functional, Homo sapiens; summary of the method: as §1
Rattus norvegicus [42] = organism: Rattus norvegicus; assay: Complete remission of DMBA-induced hormone-dependent mammary carcinoma tumors in rats at 18 mg; assay type: functional; summary of the method: as §7
[43] = target: T1, Estrogen receptor (Mus musculus); assay: Antiestrogenic activity in uterotrophic test in mice at 50 ug (experiment 3); assay type: functional; summary of the method: as §4
Rattus norvegicus [44] = organism: Rattus norvegicus; assay: Partial remission of DMBA-induced hormone-dependent mammary carcinoma tumors in rats at 36 mg; assay type: functional; summary of the method: as §2
Rattus norvegicus [45] = organism: Rattus norvegicus; assay: Complete remission of DMBA-induced hormone-dependent mammary carcinoma tumors in rats at 72 mg; assay type: functional; summary of the method: as §7
Rattus norvegicus [46] = organism: Rattus norvegicus; assay: Partial remission of DMBA-induced hormone-dependent mammary carcinoma tumors in rats at 18 mg; assay type: functional; summary of the method: as §2
Rattus norvegicus [47] = organism: Rattus norvegicus; assay: Progression of DMBA-induced hormone-dependent mammary carcinoma tumors in rats at 18 mg; assay type: functional

SMILES: CC(c1cccc(O)c1)C(C)c1cccc(O)c1 (configuration not stated)
- T/C (MCF7 [1]): 71%
- Tumors (Rattus norvegicus [2]): 25%
- Cell number (MCF7 [3]): 6100
- Change (Rattus norvegicus [4]): 105%
- Effect [5]: 38.5
- Change (Rattus norvegicus [6]): 1.6%
- Effect [7]: 9.9
- Cell number (MCF7 [8]): 33600
- Cell number (MCF7 [9]): 35900
- Change (Rattus norvegicus [10]): 0.9%
- Change (Rattus norvegicus [11]): 6%
- T/C (MCF7 [12]): 107%
- Tumors (Rattus norvegicus [13]): 16%
- Change (Rattus norvegicus [14]): 188%
- Cell number (MCF7 [15]): 32200
- Tumors (Rattus norvegicus [16]): 38%
- No. of tumors (Rattus norvegicus [17]): 21
- No. of tumors (Rattus norvegicus [18]): 16
- Effect [19]: 29
- No. of tumors (Rattus norvegicus [20]): 12
- Effect [21]: inactive
- Tumors (Rattus norvegicus [22]): 24%
- Tumors (Rattus norvegicus [23]): 25%
- inhibition [24]: 31%
- No. of tumors (Rattus norvegicus [25]): 26
- Tumors (Rattus norvegicus [26]): 29%
- T/C (MCF7 [27]): 121%
- No. of tumors (Rattus norvegicus [28]): 22
- Effect [29]: 10.5
- Cell number (MCF7 [30]): 39800
- Ka [31]: 1.1e+07 M⁻¹
- Effect [32]: 36.5
- Cell number (MCF7 [33]): 7100
- Cell number (MCF7 [34]): 8000
- Change (Rattus norvegicus [35]): 2.4%
- T/C (MCF7 [36]): 82%
- inhibition [37]: 12%
- T/C (MCF7 [38]): 92% and 77%
- inhibition [39]: 7%
- No. of tumors (Rattus norvegicus [40]): 22
- T/C (MCF7 [41]): 91%
- Tumors (Rattus norvegicus [42]): 14%
- Effect [43]: 34.3
- Tumors (Rattus norvegicus [44]): 9%
- Tumors (Rattus norvegicus [45]): 34%
- Tumors (Rattus norvegicus [46]): 11%
- Tumors (Rattus norvegicus [47]): 51%
